Measured values published in ChEMBL document CHEMBL1944507, “Structure-activity relationships for amide-, carbamate-, and urea-linked analogues of the tuberculosis drug (6S)-2-nitro-6-{[4-(trifluoromethoxy)benzyl]oxy}-6,7-dihydro-5H-imidazo[2,1-b][1,3]oxazine (PA-824)” (J Med Chem, 2012).
In brackets after ≈: the same amount, converted by molar mass.

What was measured:
[1] = system: Mycobacterium tuberculosis; assay: Antimicrobial activity against Mycobacterium tuberculosis H37Rv ATCC 27294 harboring pFCA-lux AB gene measured under aerobic condition after 8 days by luminescence analysis; type: functional; conditions: H37Rv ATCC 27294, 192 h
Procedure, shortened: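 MABA: replicating M. tb H37Rv exposed to compound aerobically for 8 days. […] Mean of at least two independent determinations ± SD.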

[2] = system: Mycobacterium tuberculosis; assay: Antimicrobial activity against Mycobacterium tuberculosis H37Rv ATCC 27294 harboring pFCA-lux AB gene measured under anaerobic condition after 11 days by luminescence analysis; type: functional; conditions: H37Rv ATCC 27294, 264 h
Procedure, shortened: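 LORA: luminescence-based low-oxygen-recovery assay on nonreplicating M. tb, 11-day anaerobic exposure. MIC is the mean of at least two independent determinations ± SD.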

Row | Structure (SMILES) | MIC [1] [µM] | MIC [2] [µM]
1 | O=C(Nc1ccc(-c2ccc(F)cc2)cc1)O[C@@H]1COc2nc([N+](=O)[O-])cn2C1 | 1.3 (≈ 0.518 µg/mL) | 18 (≈ 7.17 µg/mL)
2 | O=C(Nc1ccc(-c2ccc(OC(F)(F)F)cc2)cc1)O[C@@H]1COc2nc([N+](=O)[O-])cn2C1 | 0.05 (≈ 0.0232 µg/mL) | > 32
3 | O=C(Nc1ccc(-c2ccc(C(F)(F)F)nc2)cc1)O[C@@H]1COc2nc([N+](=O)[O-])cn2C1 | 0.25 (≈ 0.112 µg/mL) | 4.1 (≈ 1.84 µg/mL)
4 | O=C(Nc1ccc(-c2ccc(F)nc2)cc1)O[C@@H]1COc2nc([N+](=O)[O-])cn2C1 | 0.13 (≈ 0.0519 µg/mL) | 4.3 (≈ 1.72 µg/mL)
5 | O=C(Nc1ccc(-c2ccnc(C(F)(F)F)c2)cc1)O[C@@H]1COc2nc([N+](=O)[O-])cn2C1 | 0.75 (≈ 0.337 µg/mL) | 6.2 (≈ 2.79 µg/mL)
6 | O=C(NCc1ccc(-c2ccc(C(F)(F)F)cc2)cc1)O[C@@H]1COc2nc([N+](=O)[O-])cn2C1 | 0.24 (≈ 0.111 µg/mL) | > 32
7 | O=C(NCc1ccc(-c2ccc(F)cc2)cc1)O[C@@H]1COc2nc([N+](=O)[O-])cn2C1 | 0.11 (≈ 0.0454 µg/mL) | 4.5 (≈ 1.86 µg/mL)
8 | O=C(NCc1ccc(-c2ccc(OC(F)(F)F)cc2)cc1)O[C@@H]1COc2nc([N+](=O)[O-])cn2C1 | 0.52 (≈ 0.249 µg/mL) | 2.4 (≈ 1.15 µg/mL)
9 | O=C(NCc1ccc(-c2ccc(C(F)(F)F)nc2)cc1)O[C@@H]1COc2nc([N+](=O)[O-])cn2C1 | 0.69 (≈ 0.32 µg/mL) | 11 (≈ 5.1 µg/mL)
10 | O=C(O[C@@H]1COc2nc([N+](=O)[O-])cn2C1)N1CCN(c2ccc(OC(F)(F)F)cc2)CC1 | 0.033 (≈ 0.0151 µg/mL) | 1.1 (≈ 0.503 µg/mL)
11 | O=C(O[C@@H]1COc2nc([N+](=O)[O-])cn2C1)N1CC[C@H](Oc2ccc(OC(F)(F)F)cc2)C1 | 0.06 (≈ 0.0275 µg/mL) | 1.6 (≈ 0.733 µg/mL)
12 | O=C(O[C@@H]1COc2nc([N+](=O)[O-])cn2C1)N1CCC(Oc2ccc(C(F)(F)F)nc2)CC1 | 0.14 (≈ 0.064 µg/mL) | 27 (≈ 12.3 µg/mL)
13 | CN(Cc1ccc(OC(F)(F)F)cc1)C1CCN(C(=O)O[C@@H]2COc3nc([N+](=O)[O-])cn3C2)CC1 | 0.18 (≈ 0.0899 µg/mL) | 26 (≈ 13 µg/mL)
14 | O=C(COc1ccc(-c2ccc(C(F)(F)F)cc2)cc1)N[C@@H]1COc2nc([N+](=O)[O-])cn2C1 | 0.25 (≈ 0.116 µg/mL) | > 32
15 | O=C(N[C@@H]1COc2nc([N+](=O)[O-])cn2C1)OCc1ccc(-c2ccc(F)cc2)cc1 | 0.085 (≈ 0.0351 µg/mL) | 4.2 (≈ 1.73 µg/mL)
16 | O=C(N[C@@H]1COc2nc([N+](=O)[O-])cn2C1)OCc1ccc(-c2ccc(C(F)(F)F)cc2)cc1 | 0.08 (≈ 0.037 µg/mL) | 4.5 (≈ 2.08 µg/mL)
17 | O=C(COc1ccc(-c2ccc(C(F)(F)F)nc2)cc1)N[C@@H]1COc2nc([N+](=O)[O-])cn2C1 | 0.69 (≈ 0.32 µg/mL) | 30 (≈ 13.9 µg/mL)

Row | Structure (SMILES) | MIC [1] [µM] | MIC [2] [µM]
18 | O=C(COc1ccc(-c2ccc(F)nc2)cc1)N[C@@H]1COc2nc([N+](=O)[O-])cn2C1 | 0.69 (≈ 0.285 µg/mL) | 31 (≈ 12.8 µg/mL)
19 | O=C(COc1ccc(-c2ccc(OC(F)(F)F)cc2)cc1)N[C@@H]1COc2nc([N+](=O)[O-])cn2C1 | 0.18 (≈ 0.0861 µg/mL) | 25 (≈ 12 µg/mL)
20 | O=C(COc1ccc(-c2ccc(F)cc2)cc1)N[C@@H]1COc2nc([N+](=O)[O-])cn2C1 | 0.17 (≈ 0.0701 µg/mL) | 26 (≈ 10.7 µg/mL)
21 | O=C(Cc1ccc(-c2ccc(F)nc2)cc1)N[C@@H]1COc2nc([N+](=O)[O-])cn2C1 | 0.68 (≈ 0.27 µg/mL) | > 32
22 | O=C(Cc1ccc(-c2ccc(C(F)(F)F)nc2)cc1)N[C@@H]1COc2nc([N+](=O)[O-])cn2C1 | 0.46 (≈ 0.206 µg/mL) | > 32
23 | O=C(Cc1ccc(-c2ccc(OC(F)(F)F)cc2)cc1)N[C@@H]1COc2nc([N+](=O)[O-])cn2C1 | 0.22 (≈ 0.102 µg/mL) | 5 (≈ 2.31 µg/mL)
24 | O=C(Cc1ccc(-c2ccc(C(F)(F)F)cc2)cc1)N[C@@H]1COc2nc([N+](=O)[O-])cn2C1 | 0.44 (≈ 0.196 µg/mL) | 23 (≈ 10.3 µg/mL)
25 | O=C(Cc1ccc(-c2ccc(F)cc2)cc1)N[C@@H]1COc2nc([N+](=O)[O-])cn2C1 | 0.33 (≈ 0.131 µg/mL) | 11 (≈ 4.36 µg/mL)
26 | O=C(CO[C@@H]1COc2nc([N+](=O)[O-])cn2C1)Nc1ccc(OC(F)(F)F)cc1 | 0.24 (≈ 0.0965 µg/mL) | 7.8 (≈ 3.14 µg/mL)
27 | CN(C(=O)N(C)[C@@H]1COc2nc([N+](=O)[O-])cn2C1)c1ccc(OC(F)(F)F)cc1 | 12 (≈ 4.98 µg/mL) | > 64
28 | O=[N+]([O-])c1cn2c(n1)OC[C@@H](NC(=S)Nc1ccc(OC(F)(F)F)cc1)C2 | 8 (≈ 3.23 µg/mL) | > 64
29 | O=C(NCc1ccc(OC(F)(F)F)cc1)N[C@@H]1COc2nc([N+](=O)[O-])cn2C1 | 0.27 (≈ 0.108 µg/mL) | 4.1 (≈ 1.65 µg/mL)
30 | CN(C(=O)O[C@@H]1COc2nc([N+](=O)[O-])cn2C1)c1ccc(OC(F)(F)F)cc1 | 0.21 (≈ 0.0845 µg/mL) | 5.4 (≈ 2.17 µg/mL)
31 | O=C(NCc1ccc(OC(F)(F)F)cc1)O[C@@H]1COc2nc([N+](=O)[O-])cn2C1 | 0.25 (≈ 0.101 µg/mL) | 17 (≈ 6.84 µg/mL)
32 | O=C(COc1ccc(OC(F)(F)F)cc1)N[C@@H]1COc2nc([N+](=O)[O-])cn2C1 | 0.16 (≈ 0.0644 µg/mL) | 10 (≈ 4.02 µg/mL)
33 | O=[N+]([O-])c1cn2c(n1)OC[C@@H](NCc1ccc(OC(F)(F)F)cc1)C2 | 0.22 (≈ 0.0788 µg/mL) | 5.3 (≈ 1.9 µg/mL)
34 | O=[N+]([O-])c1cn2c(n1)OC[C@@H](OCc1ccc(-c3ccc(OC(F)(F)F)cc3)cc1)C2 | 0.35 (≈ 0.152 µg/mL) | 
